PMC11329366 (Clinical and Translational Science, 2024)

What was measured:
[1] = tested on: plasma 11-deoxycortisol; test: Phase I pharmacodynamics: plasma 11-deoxycortisol; format: in vivo, human; conditions: MAD, non-ACTH challenge conditions
[2] = Phase I first-in-human study: safety and tolerability; format: in vivo
In short: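 Randomized, double-blind, placebo-controlled. SAD cohorts had 6 active/2 placebo, with two sentinels dosed ≥24 h before the rest. MAD cohorts had 9 active/3 placebo, dosed daily Days 1–7. Safety data were reviewed before each next cohort. Monitoring covered TEAEs, treatment-related TEAEs, vital signs, 12-lead ECGs, clinical laboratory tests and physical examinations.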

[3] = tested on: serum potassium; test: Phase I: serum potassium; format: in vivo, human
In short: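 Serum potassium was tracked during 7 days of once-daily 40, 120 or 360 mg dosing (fed) and the following washout. The stopping criterion was 6.0 mmol/L potassium.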

[4] = tested on: serum cortisol; test: Phase I pharmacodynamics: serum cortisol, incl. ACTH challenge; format: in vivo, human
In short: (§1)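 Plasma aldosterone and serum cortisol were followed after single fasted doses and after daily fed dosing. PAC AUC0–24 and cortisol AUC0–72 were derived non-compartmentally. Log AUC was modelled by dose group (pooled placebo), with Day ‑1 log AUC0–24 as covariate. Log change from time-matched Day ‑1 values over 0–24 h used a linear mixed model with unstructured covariance.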

[5] = tested on: plasma renin activity; test: Phase I pharmacodynamics: plasma renin activity; format: in vivo, human; conditions: MAD 40 to 360 mg once daily
[6] = tested on: plasma aldosterone; test: Phase I pharmacodynamics: plasma aldosterone concentration; format: in vivo, human
In short: as §1

[7] = biological target: T1, human CYP11B2 (hCYP11B2) (Homo sapiens, UniProt P19099); test: Assay of hCYP11B2 inhibition; format: biochemical; conditions: from inhibition constants
T1 sequence (P19099 25-503): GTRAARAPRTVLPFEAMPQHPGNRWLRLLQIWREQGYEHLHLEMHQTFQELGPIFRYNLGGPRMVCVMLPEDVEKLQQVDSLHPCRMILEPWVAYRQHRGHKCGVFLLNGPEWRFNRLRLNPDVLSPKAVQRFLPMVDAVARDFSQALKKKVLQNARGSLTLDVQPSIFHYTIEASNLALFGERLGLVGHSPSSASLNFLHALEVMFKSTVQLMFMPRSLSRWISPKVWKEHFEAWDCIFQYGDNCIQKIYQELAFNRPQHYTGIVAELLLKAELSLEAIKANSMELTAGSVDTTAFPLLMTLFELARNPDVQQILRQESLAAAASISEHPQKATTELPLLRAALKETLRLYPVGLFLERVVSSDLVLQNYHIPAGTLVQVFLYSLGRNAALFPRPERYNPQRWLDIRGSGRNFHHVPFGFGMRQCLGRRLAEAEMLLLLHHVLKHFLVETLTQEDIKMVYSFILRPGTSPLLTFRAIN
In short: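 Enzyme source: mitochondrial fraction of V79 cells stably expressing human CYP11B2 or human CYP11B1. Substrates were 11-DOC (converted to aldosterone, CYP11B2) and 11-deoxycortisol (converted to cortisol, CYP11B1). Inhibition constants came from product-generation rates with the free base. A dual CYP11B1/CYP11B2 reference inhibitor served as positive control.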

[8] = tested on: serum 11-DOC; test: Phase I pharmacodynamics: serum 11-DOC; format: in vivo, human; conditions: MAD 40 to 360 mg once daily
[9] = tested on: urinary log10 (10 × Na+/K+) ratio; test: Phase I pharmacodynamics: urine sodium and urinary log10; format: in vivo, human
In short: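 Urine was collected in intervals, and the amounts of sodium and potassium excreted per interval were measured. The urinary log10(10 × Na⁺/K⁺) ratio was calculated per interval after single doses and through 7 days of once-daily 40–360 mg dosing plus washout.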

[10] = Phase I first-in-human study: plasma and urine pharmacokinetics; format: in vivo
In short: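 Healthy participants received an oral capsule. SAD: 5–800 mg fasted. MAD: 40, 120 or 360 mg once daily Days 1–7, fed. Females, or males ≥65 y, got a single 100 mg fasted dose, referenced to part 1. Plasma (all parts) and urine (MAD) were analysed non-compartmentally, BLQ=0, linear trapezoidal AUC. Dose proportionality used a power model (slope 95% CI); sex/age used geometric mean ratios (90% CI); fed-vs-fasted was compared informally.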

[11] = MAD Day 6, all multiple-dose levels

CC(=O)N[C@H]1CC[C@H](NC(=O)CN2CCN(c3nncc(-c4ccc(C)cc4)n3)CC2)CC1 [lorundrostat, Lorundrostat]
change from baseline of plasma 11-deoxycortisol concentrations [1]: no relevant changes from baseline | incidence of dizziness (of mild intensity) ([2]; across all cohorts, nine lorundrostat-treated participants, placebo one (3.4%)): 10.3% | overall incidence of TEAEs ([2]; all lorundrostat-treated participants (41/87), placebo 18/29 [62%]): 47% | findings in clinical laboratory, vital signs, ECGs, or physical examination ([2]; all parts): no clinically significant findings | serious TEAEs ([2]; all parts): no serious TEAEs | tolerability ([2]; all parts, single up to 800 mg, once daily up to 360 mg for 7 days): well tolerated | maximum mean increase of serum potassium ([3]; MAD 40 mg, Day 8): 0.44 mmol/L | maximum mean increase of serum potassium ([3]; MAD 120 mg, Day 7): 0.6 mmol/L | subjects reaching the stopping criterion for potassium of 6.0 mmol/L ([3]; MAD part 2): None | ACTH-stimulated cortisol response [4, 11]: no effect | change from baseline of serum cortisol concentrations ([4]; MAD, non-ACTH challenge conditions): no relevant changes from baseline | effect on cortisol (AUC0–72) ([4]; single doses 10 to 800 mg): without effecting cortisol | plasma renin activity compared with placebo [5]: increased | ACTH-stimulated aldosterone response compared with placebo [6, 11]: completely blunted | maximum decrease of PAC compared with placebo ([6]; SAD, at 4 h and 8 h post-dose): ~ 80% | time for plasma aldosterone to return to baseline ([6]; multiple once-daily 120-mg doses): ≤ 16 h | reduction of PAC (AUC0–24) ([6]; single 400- to 800-mg doses): up to 70% | time for PAC to return to values near baseline ([6]; single doses 5–50 mg, post-dose): ≤ 24 h | duration of the reduction of PAC ([6]; single doses 100–800 mg): sustained until 24 h post‐dose | selectivity for CYP11B2 over CYP11B1 [7]: 374 fold | serum 11-DOC compared with placebo [8]: increased | urine sodium and urinary log10 (10 × Na+/K+) ratio ([9]; MAD Day 1, all dose levels): initially increased | urine sodium and urinary log10 (10 × Na+/K+) ratio ([9]; MAD Day 7, end of the dosing period): returned to baseline levels | urinary log10 (10 × Na+/K+) ratio ([9]; MAD, Day 7 to Day 9 (after last dose)): clear reductions | urine sodium and urinary log10 (10 × Na+/K+) ratio ([9]; SAD, all dose levels): increased | estimate of the slope for AUC0–24 versus dose (power model) ([10]; MAD Day 7, 95% CI, 1.060–1.234): 1.147 | steady state achieved by ([10]; MAD once-daily dosing): ~5 days | estimate of the slope (95% CI) for C max versus dose (power model) ([10]; SAD 5–800 mg): 1.104 (1.043–1.164) | interindividual variability of exposure parameters (C max and AUC0–∞) ([10]; SAD 5–800 mg): < 20% | effect of fed state on the PK profile ([10]; first cohort of part 2 (fed) vs part 1 (fasted), exploratory): did not appear to be affected | half-life ([10]; human, plasma, oral, 5 mg, t 1/2, SAD 5 mg single dose, fasted, mean (SD)): 8.3 h | half-life ([10]; human, plasma, oral, 10 mg, t 1/2, SAD 10 mg single dose, fasted, mean (SD)): 7.9 h | half-life ([10]; human, plasma, oral, 40 mg, t 1/2, MAD 40 mg once daily, fed, Day 1, mean (SD)): 5.3 h | half-life ([10]; human, plasma, oral, 50 mg, t 1/2, SAD 50 mg single dose, fasted, mean (SD)): 9.1 h | half-life ([10]; human, plasma, oral, 120 mg, t 1/2, MAD 120 mg once daily, fed, Day 1, mean (SD)): 4.4 h | half-life ([10]; human, plasma, oral, 200 mg, t 1/2, SAD 200 mg single dose, fasted, mean (SD)): 9.9 h | Tmax ([10]; human, plasma, oral, 360 mg, T max, MAD 360 mg once daily, fed, Day 1, median (minimum, maximum)): 3 h | half-life ([10]; human, plasma, oral, 360 mg, t 1/2, MAD 360 mg once daily, fed, Day 1, mean (SD)): 4.4 h | half-life ([10]; human, plasma, oral, 360 mg, t 1/2, MAD 360 mg once daily, fed, Day 7, mean (SD)): 9.2 h | half-life ([10]; human, plasma, oral, 400 mg, t 1/2, SAD 400 mg single dose, fasted, mean (SD)): 9.7 h | half-life ([10]; human, plasma, oral, 800 mg, t 1/2, SAD 800 mg single dose, fasted, mean (SD)): 10.5 h | half-life ([10]; human, plasma, oral, mean t 1/2, MAD Day 7, range over dose groups): 9.1 to 11.9 h | half-life ([10]; human, plasma, oral, t 1/2, single- and multiple-dose administration): 10 to 12 h | difference in exposure between females and males ([10]; single 100 mg dose, part 3 vs part 1): no statistically significant difference | difference in exposure between older adult and younger adult participants ([10]; single 100 mg dose, part 4 vs part 1): no statistically significant difference
